Results from ChEMBL document CHEMBL1154842, “Synthesis, radiolabeling, and biological evaluation of (R)- and (S)-2-amino-3-[(18)F]fluoro-2-methylpropanoic acid (FAMP) and (R)- and (S)-3-[(18)F]fluoro-2-methyl-2-N-(methylamino)propanoic acid (NMeFAMP) as potential PET radioligands for imaging brain tumors” (J Med Chem, 2010).

Experiments:
9L [1] = experiment: Cellular uptake in rat 9L cells assessed as inhibition of uptake at 5 uCi measured […] by gamma counting in presence of system ASC transport inhibitor ACS relative to control; type: ADME, cell-based; set-up: scale not given: the % may be the effect or the level left
In short: (§1)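 9L rat gliosarcoma cells, grown in DMEM with 10% FCS, were trypsinised and washed in HBSS. About 5×10^5 cells were incubated with 5 μCi tracer in amino-acid-free HBSS for 30 min at 37 °C, with or without 10 mM final BCH, MeAIB or ACS (3.3 mM each Ala/Cys/Ser). Cells were washed cold, gamma-counted and decay-corrected. Inhibition is percent of control; triplicates, one-way ANOVA.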

9L [2] = experiment: Cellular uptake in rat 9L cells at 5 uCi measured […] by gamma counting in presence of system A transport inhibitor MeAIB; type: ADME, cell-based
In short: (§2)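 9L rat gliosarcoma cells (DMEM, 10% FCS, 37 °C, 5% CO2) were trypsinised and washed in HBSS. About 5×10^5 cells took up 5 μCi tracer for 30 min in 0.1 mL amino acid-free HBSS, with inhibitor at 10 mM final (ACS: 3.3 mM each of alanine, cysteine, serine). Cells were spun and rinsed twice with ice-cold HBSS, then gamma counted with decay correction. Triplicates; uptake is % ID per 5×10^5 cells.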

9L [3] = experiment: Cellular uptake in rat 9L cells at 5 uCi measured […] by gamma counting; type: ADME, cell-based
In short: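 9L rat gliosarcoma cells, grown in DMEM with 10% FCS, were trypsinised and washed in HBSS. About 5×10^5 cells were exposed to 5 μCi tracer in amino-acid-free HBSS for 30 min at 37 °C, 5% CO2, then centrifuged and rinsed twice with ice-cold HBSS. Cells were gamma-counted and decay-corrected, with uptake reported as % of initial dose per 5×10^5 cells ± SD, n=3.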

9L [4] = experiment: Cellular uptake in rat 9L cells assessed as inhibition of uptake at 5 uCi measured […] by gamma counting in presence of system L transport inhibitor BCH relative to control; type: ADME, cell-based; set-up: scale not given: the % may be the effect or the level left; in short: as §1
9L [5] = experiment: Cellular uptake in rat 9L cells assessed as inhibition of uptake at 5 uCi measured […] by gamma counting in presence of system A transport inhibitor MeAIB relative to control; type: ADME, cell-based; set-up: scale not given: the % may be the effect or the level left; in short: as §1
9L [6] = experiment: Cellular uptake in rat 9L cells at 5 uCi measured […] by gamma counting in presence of system L transport inhibitor BCH; type: ADME, cell-based; in short: as §2
9L [7] = experiment: Cellular uptake in rat 9L cells at 5 uCi measured per 0.5 million cells by gamma counting in presence of system ASC transport inhibitor ACS
[8] = Ratio of drug level from tumor to brain of Fischer 344 rat bearing rat 9L cells at 20 uCi, iv after 60 mins; conditions: in vivo, 1 h
[9] = rat, in vivo, iv, 1 h
[10] = rat, in vivo, iv, 1 h; remark: listed apart in the source

Row | SMILES | Activity (9L [1]) [%] | Drug uptake (9L [2]) [%ID] | Drug uptake (9L [3]) [%ID] | Activity (9L [4]) [%] | Activity (9L [5]) [%] | Drug uptake (9L [6]) [%ID] | Drug uptake (9L [7]) [%ID] | Ratio [8] | Drug uptake [9] [% ID/g] | Drug uptake [10] [% ID/g]
1 | C[C@@](N)(CF)C(=O)O.Cl | 72 | 3.29 | 4.77 | 75 | 31 | 1.21 | 1.33 | – | – | –
2 | CN[C@@](C)(CF)C(=O)O.Cl | 89 | 0.6 | 7.08 | 54 | 92 | 3.26 | 0.75 | – | – | –
3 | OC[C@H]1O[C@@H](O)[C@H]([18F])[C@@H](O)[C@@H]1O [FLUDEOXYGLUCOSE-F18] | – | – | – | – | – | – | – | 0.8 | 1.3 | 1.05
4 | CN[C@](C)(CF)C(=O)O.Cl | 58 | 0.82 | 3.87 | 29 | 79 | 2.76 | 1.62 | – | – | –
